Active and inactive are the calls of the source. No cut-off for these calls is given here.
Key:
[1] = target: T1, Neutral ceramidase (Homo sapiens, UniProt Q9NR71); assay: Inhibition of human ASAH2 stably over expressed in human A-375 cell lysate using RBM14C24 fluorogenic substrate measured at 20 uM at pH 7.5 by fluorescence spectrophotometry; assay type: subcellular
[2] = target: T2, Acid ceramidase (Homo sapiens) (UniProt Q13510); assay: Inhibition of human ASAH1 stably over expressed in human A-375 cell lysate using RBM14C12 fluorogenic substrate measured at 1:1 compound to substrate molar ratio at pH 4.5 by fluorescence spectrophotometry; assay type: subcellular
T2 sequence (whole entry): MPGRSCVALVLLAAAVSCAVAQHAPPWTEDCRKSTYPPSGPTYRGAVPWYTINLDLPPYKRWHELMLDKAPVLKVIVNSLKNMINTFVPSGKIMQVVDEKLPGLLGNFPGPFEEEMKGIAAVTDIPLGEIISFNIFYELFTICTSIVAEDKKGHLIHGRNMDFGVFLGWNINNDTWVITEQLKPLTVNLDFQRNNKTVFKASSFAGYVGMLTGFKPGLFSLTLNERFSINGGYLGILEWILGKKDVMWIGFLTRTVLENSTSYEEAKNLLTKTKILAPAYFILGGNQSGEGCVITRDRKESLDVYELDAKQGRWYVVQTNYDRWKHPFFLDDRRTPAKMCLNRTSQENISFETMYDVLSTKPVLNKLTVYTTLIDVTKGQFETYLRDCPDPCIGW

[3] = target: T2, Acid ceramidase (Homo sapiens); assay: Inhibition of human ASAH1 stably over expressed in human A-375 cell lysate using RBM14C12 fluorogenic substrate measured at 40 uM at pH 4.5 by fluorescence spectrophotometry; assay type: subcellular
Outline: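 Lysate of doxycycline-induced AC-overexpressing A375 cells (25 μg) in 25 mM sodium acetate pH 4.5, with RBM14C12 (10 μM) and a range of compound concentrations, 3 h at 37 °C. NaIO4/glycine-NaOH pH 10.6 development, fluorescence at 355/460 nm. Mean ± SEM from three to four experiments in triplicate.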

[4] = target: T3, Alkaline ceramidase 3 (Mus musculus) (UniProt Q9D099); assay: Inhibition of ACER3 in ASAH2-null mouse embryonic fibroblast lysate using RBM14C16 fluorogenic substrate measured at pH 9 in presence of Ca2+ by fluorescence spectrophotometry; assay type: subcellular; conditions: MEF, time 3.0 hrs
T3 sequence (whole entry): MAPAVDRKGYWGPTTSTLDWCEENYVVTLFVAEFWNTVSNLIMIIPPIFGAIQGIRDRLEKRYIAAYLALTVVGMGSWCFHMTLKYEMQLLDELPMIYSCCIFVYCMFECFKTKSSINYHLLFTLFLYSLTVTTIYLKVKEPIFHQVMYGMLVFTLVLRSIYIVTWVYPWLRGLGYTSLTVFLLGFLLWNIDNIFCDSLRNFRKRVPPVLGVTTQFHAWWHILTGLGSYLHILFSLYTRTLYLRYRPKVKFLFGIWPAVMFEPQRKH
Outline: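 Lysate of ASAH2-null MEF (25 μg protein) in 50 mM HEPES, 1 mM CaCl2, pH 9, incubated 3 h at 37 °C with RBM14C16 and test compound. Stopped with MeOH, then NaIO4 in glycine-NaOH pH 10.6, 1 h at 37 °C in dark. Fluorescence read at ex 355/em 460 nm against enzyme-free blanks. Triplicates.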

[5] = target: T1, Neutral ceramidase; assay: Non-competitive inhibition of recombinant ASAH2 stably over expressed in human A-375 cell lysate using RBM14C24 as substrate; assay type: subcellular
[6] = target: T4, Alkaline ceramidase 3 (Mus musculus, UniProt Q9D099); assay: Non-competitive inhibition of ACER3 in ASAH2-null mouse embryonic fibroblast lysate using RBM14C16 as substrate; assay type: subcellular
T4 sequence (Q9D099 whole entry): T3 sequence (whole entry)
Outline: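 Kinetics used ASAH2-null MEF lysate (25 μg) in 50 mM HEPES, 1 mM CaCl2, pH 9. RBM14C16 at 5, 10, 20 and 40 μM, with varied inhibitor amounts. Ki taken from the slopes of double-reciprocal regression lines at each inhibitor concentration. Four experiments in triplicate.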

[7] = target: T5, Acid ceramidase (Homo sapiens, UniProt Q13510); assay: (§1) Inhibition of human ASAH1 stably over expressed in human intact A-375 cells using RBM14C12 fluorogenic substrate measured at pH 4.5 by fluorescence spectrophotometry; assay type: cell-based
T5 sequence (Q13510 whole entry): T2 sequence (whole entry)
Outline: (§2)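 A375 cells with doxycycline-inducible AC, induced with 1 μg/mL doxycycline for 24 h. Intact cells (2x10^4/well) given RBM14C12 (10 μM) plus compounds in a range of concentrations in DMEM 10% FBS for 3 h at 37 °C. NaIO4 oxidation at pH 10.6, fluorescence at 355/460 nm, normalized to SRB protein. Three experiments in triplicate.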

[8] = target: T3, Alkaline ceramidase 3 (Mus musculus); assay: Inhibition of ACER3 in ASAH2-null intact mouse embryonic fibroblast cell assessed as reduction in sphingosine level incubated for 3 hrs by LC-MS analysis; conditions: MEF
Outline: (§3)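 ASAH2-null MEF seeded at 0.2x10^6 cells/mL, grown 24 h, then given 50 μM compound or vehicle in DMEM 10% FBS for 3 h. Cells washed with PBS, lipids extracted and quantified by LC/MS. Mean ± SD from two experiments with triplicates; unpaired two-tailed t-test versus vehicle.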

[9] = target: T3, Alkaline ceramidase 3 (Mus musculus); assay: Inhibition of ACER3 in ASAH2-null intact mouse embryonic fibroblast cell assessed as reduction in sphingomyelin level incubated for 3 hrs by LC-MS analysis; conditions: MEF; outline: as §3
[10] = target: T3, Alkaline ceramidase 3 (Mus musculus); assay: Inhibition of ACER3 in ASAH2-null intact mouse embryonic fibroblast cell assessed as reduction in glucosylceramide level incubated for 3 hrs by LC-MS analysis; conditions: MEF; outline: as §3
[11] = target: T3, Alkaline ceramidase 3 (Mus musculus); assay: Inhibition of ACER3 in ASAH2-null intact mouse embryonic fibroblast cell assessed as increase in total […] incubated for 3 hrs by LC-MS analysis; conditions: MEF; outline: as §3
[12] = target: Neutral ceramidase (Mus musculus) (UniProt Q9JHE3); assay: Inhibition of ASAH2 in wild type mouse intact embryonic fibroblast using RBM14C16 fluorogenic substrate measured at pH 7.5 incubated for 3 hrs by fluorescence spectrophotometry; conditions: MEF
Outline: (§4)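 Intact MEF (ASAH2-null or wild type) seeded at 2x10^4 cells/well 24 h before the assay. Then given RBM14C16 (10 μM) plus a range of compound concentrations, added together, in DMEM 10% FBS for 3 h at 37 °C. Stopped with MeOH, oxidized with NaIO4 at pH 10.6, umbelliferone fluorescence read at 355/460 nm. Normalized to SRB protein; three experiments in triplicate.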

[13] = target: T3, Alkaline ceramidase 3 (Mus musculus); assay: Inhibition of ACER3 in ASAH2-null mouse intact embryonic fibroblast using RBM14C16 fluorogenic substrate measured at pH 9 for 3 hrs by fluorescence spectrophotometry; conditions: MEF; outline: as §4
[14] = target: T1, Neutral ceramidase; assay: Inhibition of human ASAH2 transiently over expressed in human HT-29 cell lysate using RBM14C24 fluorogenic substrate measured at pH 7.4 by fluorescence spectrophotometry
[15] = target: T1, Neutral ceramidase; assay: Inhibition of human ASAH2 transiently over expressed in human HT29 cell lysate using RBM14C24 fluorogenic substrate measured at >40 uM at pH 7.4 by fluorescence spectrophotometry; conditions: HT-29, dose microM >40
[16] = target: T2, Acid ceramidase (Homo sapiens); assay: as §1; assay type: cell-based; conditions: time 3.0 hrs; outline: as §2
[17] = target: T1, Neutral ceramidase; assay: Inhibition of human ASAH2 recombinant enzyme using RBM14C16 fluorogenic substrate measured at 5 uM at pH 7.5 by fluorescence spectrophotometry
[18] = target: T1, Neutral ceramidase; assay: Inhibition of human ASAH2 recombinant enzyme using RBM14C16 fluorogenic substrate measured at 20:1 substrate to compound molar ratio at pH 7.5 by fluorescence spectrophotometry

Sequence of Neutral ceramidase (Mus musculus) (Q9JHE3 whole entry): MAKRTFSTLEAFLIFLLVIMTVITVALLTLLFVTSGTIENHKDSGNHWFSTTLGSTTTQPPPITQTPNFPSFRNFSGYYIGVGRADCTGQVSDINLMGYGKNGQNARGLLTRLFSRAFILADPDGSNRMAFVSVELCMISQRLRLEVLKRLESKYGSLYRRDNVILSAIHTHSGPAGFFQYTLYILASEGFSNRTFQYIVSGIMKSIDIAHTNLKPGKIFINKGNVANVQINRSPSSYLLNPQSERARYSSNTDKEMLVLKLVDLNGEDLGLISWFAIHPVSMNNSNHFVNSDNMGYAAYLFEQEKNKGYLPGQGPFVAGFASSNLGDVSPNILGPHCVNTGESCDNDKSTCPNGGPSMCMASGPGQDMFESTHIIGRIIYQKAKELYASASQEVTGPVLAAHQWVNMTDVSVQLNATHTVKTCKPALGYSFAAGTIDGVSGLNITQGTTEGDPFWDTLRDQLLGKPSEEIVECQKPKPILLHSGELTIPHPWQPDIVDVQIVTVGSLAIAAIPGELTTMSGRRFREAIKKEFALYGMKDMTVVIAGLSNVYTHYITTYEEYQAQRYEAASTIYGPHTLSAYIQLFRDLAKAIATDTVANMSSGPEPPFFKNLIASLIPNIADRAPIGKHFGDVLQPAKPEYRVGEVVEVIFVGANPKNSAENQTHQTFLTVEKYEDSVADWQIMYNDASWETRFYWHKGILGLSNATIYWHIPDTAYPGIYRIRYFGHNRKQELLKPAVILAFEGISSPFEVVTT
T1 sequence (Q9NR71 whole entry): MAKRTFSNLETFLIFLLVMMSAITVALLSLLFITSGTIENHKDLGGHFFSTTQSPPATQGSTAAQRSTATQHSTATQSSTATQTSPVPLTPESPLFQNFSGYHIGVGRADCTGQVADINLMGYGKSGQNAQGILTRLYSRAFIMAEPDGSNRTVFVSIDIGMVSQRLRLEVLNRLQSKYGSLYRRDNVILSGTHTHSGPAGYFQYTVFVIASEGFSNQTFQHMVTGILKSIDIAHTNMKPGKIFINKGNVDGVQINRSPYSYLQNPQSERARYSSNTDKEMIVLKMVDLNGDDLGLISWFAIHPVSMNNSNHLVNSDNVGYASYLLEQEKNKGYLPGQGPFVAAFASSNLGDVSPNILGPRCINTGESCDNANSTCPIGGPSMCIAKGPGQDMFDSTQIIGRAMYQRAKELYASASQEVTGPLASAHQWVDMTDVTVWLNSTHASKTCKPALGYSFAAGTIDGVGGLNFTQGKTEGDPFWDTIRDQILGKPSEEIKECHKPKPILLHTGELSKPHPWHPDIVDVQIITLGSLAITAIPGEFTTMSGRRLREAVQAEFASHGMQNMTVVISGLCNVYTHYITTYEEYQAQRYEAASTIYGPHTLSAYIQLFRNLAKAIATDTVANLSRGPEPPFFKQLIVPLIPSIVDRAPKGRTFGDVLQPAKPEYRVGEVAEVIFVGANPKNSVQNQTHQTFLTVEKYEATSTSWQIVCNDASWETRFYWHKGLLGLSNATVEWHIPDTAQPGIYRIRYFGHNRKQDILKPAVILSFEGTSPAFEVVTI

inhibition [1]	inhibition [2]	inhibition [3]	inhibition [4]	Ki [5] [µM]	Ki [6] [µM]	IC50 [7] [µM]	inhibition [8]	inhibition [9]	inhibition [10]	fold change (FC) [11]	inhibition [12]	inhibition [13]	inhibition [14]	inhibition [15] [%]	inhibition [16]	inhibition [17]	inhibition [18]	SMILES
inactive	inactive	Active	Dose-Dependent Effect	5.4	25.5	> 200	inactive	inactive	inactive	1.5	Active	Active	Dose-Dependent Effect	50				CCCCCCCCCCCC/C=C/[C@@H](O)[C@@H](C)NC(=O)c1ccc(OCCCOCOC)cc1
	inactive		Dose-Dependent Effect		34.4	> 200	inactive	inactive	inactive	1.5	Active	Active						CCCCCCCCCCCC/C=C/[C@@H](O)[C@@H](C)NC(=O)c1ccc(OCCCCOCOC)cc1
Active	inactive	Active		0.8							inactive	inactive	inactive		inactive	Active	Active	CCCCCCCCCCCC/C=C/[C@@H](O)[C@@H](C)NC(=O)c1ccc(CCCCCCC)cc1
